# GalR3 antagonist – GalR3 antagonists in HEK293 cells, primary screen, cell-based, fluorescence readout; 360,000 tested, 0.44% active; HEK293 GalR3-CNG cAMP membrane potential fluorescence; galR3 body fused to GalR1 C-terminus; inhibition, % at 3 µM; Galanin receptor type 3 (Homo sapiens), O60755;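 active = inhibition above the screen-wide average plus 3 SD, cut at about 13% in these data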;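 note: forskolin and galanin both at EC90 stimulate the cells; cAMP rise reported by CNG channel membrane potential dye signal; 0% = forskolin plus galanin with DMSO and 100% = forskolin alone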
# NR2E3 ag-1 – inhibitors of NR2E3-RetCOR corepressor binding, primary screen, NR2E3 agonist project, biochemical, TR-FRET, GST-NR2E3, biotin-RetCOR; Photoreceptor-specific nuclear receptor (Homo sapiens), Q9Y5X4; 1536-well; inhibition of corepressor binding, % at 4.78 µM; 320,000 tested, 0.12% active;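 active = percent inhibition above the cutoff of mean plus 3 SD of all tested compounds, set per screening campaign, cut at about 20% in these data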;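 note: 0% = DMSO wells and 100% = biotin wells as full block of FRET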
# Target sequence (Q9Y5X4 whole entry, looked up): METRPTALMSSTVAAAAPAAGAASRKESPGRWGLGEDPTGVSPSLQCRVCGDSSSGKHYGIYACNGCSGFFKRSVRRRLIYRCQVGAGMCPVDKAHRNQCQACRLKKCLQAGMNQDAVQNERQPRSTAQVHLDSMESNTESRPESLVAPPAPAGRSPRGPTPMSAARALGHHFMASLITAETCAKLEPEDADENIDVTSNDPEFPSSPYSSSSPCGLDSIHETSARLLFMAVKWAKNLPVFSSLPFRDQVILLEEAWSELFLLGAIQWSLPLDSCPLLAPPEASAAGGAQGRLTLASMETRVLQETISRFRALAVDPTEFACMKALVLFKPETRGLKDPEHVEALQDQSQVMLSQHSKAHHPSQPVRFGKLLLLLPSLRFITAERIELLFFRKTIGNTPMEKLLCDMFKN
#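 system = GST-tagged NR2E3 plus biotinylated RetCOR corepressor | input = 1.35 nM GST-NR2E3 | also added = 7 nM biotin-RetCOR | schedule = 5 h incubation at 4 °C | measured by = TR-FRET with europium anti-GST and streptavidin-D2, 340 nm excitation | read-out = percent loss of FRET ratio relative to control wells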
# NR2E3 ag-2 – NR2E3 agonists in two-hybrid cells, primary screen, cell-based, luminescence, CHO-S, Gal4-NCOR/VP16-NR2E3 | Photoreceptor-specific nuclear receptor (Homo sapiens), Q9Y5X4 | luciferase | inhibition of corepressor binding, % at 3.98 µM | 360,000 tested, 0.35% active | AID 602229, 2012;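 active = inhibition above the mean of all tested compounds plus 3 SD, cut at about 70% in these data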;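 note: 0% = DMSO with NR2E3 transfected cells and 100% = cells lacking NR2E3 construct; higher means lower luciferase signal from less NR2E3 corepressor binding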
# Jurkat NFkB inh – inhibitors of induced NF-kB luciferase reporter, primary screen, TCR NF-kB activation inhibitor project, cell-based, luminescence, uHTS; Jurkat, PMA/ionomycin-induced NF-kB luciferase reporter; inhibition, % at 4 µM; 330,000 tested, 0.53% active; in the data active = inhibition above about 50%
# 697 NFkB inh – inhibitors of PMA/ionomycin-induced NF-kB reporter, 697 cells, primary screen, B-cell NF-kB inhibitor project, cell-based, luminescence, uHTS. 330,000 tested, 0.33% active. inhibition, % at 4 µM. 697 B-cell NF-kB luciferase reporter, 16 h. AID 435022, 2010; in the data active = inhibition above about 35%
# JMJD2C inh – inhibitors of GASC-1 histone demethylase, primary screen, biochemical, fluorescence, DELFIA europium. inhibition, % at 2.35 µM. AID 2099, 2009. 330,000 tested, 0.069% active. GST-JMJD2C(1-420) H3K9me3 demethylation;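 active = more than half of a compound's replicate wells show inhibition beyond 50%, single wells judged on their own value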;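 note: signal counts dimethyl H3K9 product captured on neutravidin plate; 0% = median of DMSO wells and 100% = 0.3 times that DMSO median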
# NR2E3 agonist cf – NR2E3 agonists, confirmation, biochemical, TR-FRET; shares compounds with NR2E3 ag-1; cell-free NR2E3 corepressor release, 5 h; activation (reported as inhibition), % at 3.98 µM; 360 tested, 39% active; AID 2379, 2010; in the data active = activation above about 20%
# PPARg-NCOR2 ag – agonists of PPARg-NCOR2 corepressor interaction, counter-screen for NR2E3 agonist project, biochemical, TR-FRET. shares compounds with NR2E3 ag-1. 360 tested, 45% active. TR-FRET PPARg-NCOR2 coregulator interaction. inhibition, % at 3.98 µM. AID 504787, 2011; in the data active = inhibition above about 20%;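 note: 0% = DMSO vehicle and 100% = wells without protein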
# An asterisk follows results filed as active; · = no result shown. Most compounds without a hit are left out; they make up all but 1.5% or so of the library.
SMILES,GalR3 antagonist,NR2E3 ag-1,NR2E3 ag-2,Jurkat NFkB inh,697 NFkB inh,JMJD2C inh,NR2E3 agonist cf,PPARg-NCOR2 ag
O=C(c1ccccc1)c1cc([N+](=O)[O-])ccc1N1CCCC1,-4,0,-9,10,-15,0,·,·
O=C(Nn1cnnc1)c1ccc(Cl)cc1,-9,3,-4,-3,3,-7,·,·
CN(C(=O)c1ccc(NC(=O)Cc2ccc(NC(=O)C3CCN(C(=O)C4CCCCC4)CC3)cc2)cc1)C1CC1,2,20*,-15,-20,9,47,0,-7
O=C(CSc1ncnc2c1oc1ccccc12)Nc1ccccc1C(F)(F)F,-1,44*,8,-1,-14,6,70*,74*
CCCN(C(=O)c1cn(CCC)c2ccccc12)c1ccc(Oc2cccnc2)cc1,-4,·,·,·,·,·,·,·
COc1cc(OC)cc(C(=O)NCCNc2nc3cc(C)cc(C)c3cc2C#N)c1,-6,6,-6,3,0,-17,·,·
CNCC(=O)Nc1ccc(Cl)c(C(F)(F)F)c1,-3,3,10,-4,8,32,·,·
CCN(CC(=O)Nc1ccccc1C(F)(F)F)C(=O)CCc1c(C)[nH]c(=O)c(C#N)c1C,-2,1,-9,2,3,-6,·,·
Brc1cc(Br)c2ncnc(N3CCCCC3)c2c1,5,34*,-16,10,-9,-14,34*,29*
O=c1[nH]cnc2c1nc(NCc1ccccc1)n2C1O[C@@H](CO)[C@H](O)[C@@H]1O (stereo partly drawn),-5,1,4,0,-6,2,·,·
C=CCN(CC=C)Cc1c(O)ccc2c1oc(=O)c1ccccc12,-5,34*,-34,9,16,79*,14,-4
Cc1cccc(C)c1NC(=O)CCCCCC1NC(=O)NC1C (stereo not drawn),-4,47*,-4,-22,0,18,35*,3
Cc1ccccc1CC(=O)Nc1ccc(C(=O)N2CCCC2)cc1,2,0,-20,-16,-16,8,·,·
Cc1cc(NC(=O)COC(=O)C2CC(=O)N(c3ccc(Cl)cc3)C2)no1 (stereo not drawn),-5,2,-7,0,12,13,·,·
COc1ccc2c(c1)C(C)(CCN)C(=O)N2C (stereo not drawn),-8,4,-33,8,17,-66,·,·
COc1ccc(NC(=O)CN2CCCC2c2cccs2)cc1S(=O)(=O)N1CCCCC1 (stereo not drawn),0,6,10,16,-4,-33,·,·
Cc1oc(-c2ccc(Cl)cc2)nc1CN1CCC(C(=O)N2CCN(Cc3ccccc3)CC2)CC1,-5,1,23,20,16,7,·,·
O=C(O)CCCCC1SCC2NC(=O)NC21 (stereo not drawn),-2,38*,-35,-7,8,12,5,25*
CCOC(=O)/C(C#N)=C/c1cc2ccccc2nc1Cl,-7,2,-32,-1,14,9,·,·
Cc1onc(-c2ccccc2)c1NC(=O)N(CCC#N)Cc1ccccc1,-3,1,-15,-16,-55,9,·,·
O=[N+]([O-])c1ccc(S(=O)(=O)Nc2nc(-c3ccccc3)cs2)cc1,-4,3,24,-4,10,-1,·,·
CCc1ccccc1NC(=O)c1cnc2scc(C)n2c1=O,2,3,-10,-20,-29,8,·,·
Cc1cc(=O)n2[nH]c(C)c(-c3ccccc3)c2n1,-1,2,-27,1,6,-4,·,·
C=CCn1c(NC(=O)c2ccccc2Cl)c(C#N)c2nc3ccccc3nc21,-4,38*,7,4,-10,9,8,42*
CC1=NN(c2ccc(C)c(C)c2)C(=O)C1C(c1cccc(O)c1)C1C(=O)N(c2ccc(C)c(C)c2)N=C1C (stereo not drawn),-2,21*,28,7,11,13,-4,6
SMILES,GalR3 antagonist,NR2E3 ag-1,NR2E3 ag-2,Jurkat NFkB inh,697 NFkB inh,JMJD2C inh,NR2E3 agonist cf,PPARg-NCOR2 ag
C=CCN1C=C(C(=O)OCC)C(=O)CC1,-8,·,·,·,·,·,·,·
CCOC(=O)N1CCN(C(=O)COC(=O)c2ccc(O)cc2O)CC1,-4,3,-15,-1,16,-21,·,·
CS(=O)(=O)N1CCN(c2ccc(Cl)cc2[N+](=O)[O-])CC1,-1,42*,6,1,-5,-15,-1,-6
O=C(C1=C(O)C(=O)N(CCc2ccccc2)C1c1cccnc1)c1ccco1 (stereo not drawn),3,25*,-8,-3,4,-43,17,23*
CC1NC(=O)NC1CCCCCC(=O)NCCc1ccccc1 (stereo not drawn),-8,69*,-9,-12,-7,21,75*,70*
O=C(O)c1ccc2c(c1)[C@@H]1C=CC[C@@H]1[C@H](c1ccccn1)N2,2,48*,-35,0,17,-18,12,9
COc1ccc(/C=N/NC(=O)C(=O)N2CCN(c3ccccc3OC)CC2)cc1,0,30*,-19,7,-16,8,-6,-9
Cc1cc(C(=O)NC2CCCc3c2cnn3-c2ccccc2F)nc(C)n1 (stereo not drawn),7,2,-14,10,-5,-13,·,·
O=C(CSc1nn(-c2ccccc2)c(=S)s1)Nn1cnnc1,-4,-4,-12,0,-26,-19,·,·
CCOc1ccc(NC(=S)Nc2ccc3nsnc3c2)cc1,2,31*,-29,-8,-26,0,-16,-4
Cn1cccc1/C=N/NC(=O)Cc1ccccc1,3,2,-12,13,-7,-8,·,·
